In ChEMBL document CHEMBL1127574, “Design and synthesis of ellipticinium salts and 1,2-dihydroellipticines with high selectivities against human CNS cancers in vitro” (1994):

Experiments:
Assay type in all cases: functional
UACC-62 = assay: Tested in vitro for cytotoxicity in UACC-62 cell line of Melanoma; conditions: Homo sapiens, read-out: Log TGI (converted)
Outline: (§1)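 Compounds dissolved in DMSO and diluted 500-fold into aqueous medium; aliquots of the resulting solutions or suspensions added to cultured human tumor cells for 48 h. Growth read colorimetrically, either by tetrazolium reduction to formazan by viable cells or by protein staining of total cellular protein.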

Malme-3M = assay: Tested in vitro for cytotoxicity in MALME-3M; conditions: Homo sapiens
Outline: (§2)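 Compounds dissolved in DMSO, then diluted 500-fold into aqueous medium. The resulting aqueous solutions or suspensions were added to the cultured human tumour cell lines, and the cells were exposed for 48 h. Growth was read colorimetrically in one of two ways: a metabolic assay in which viable cells reduce a tetrazolium salt to a formazan dye, or a protein stain for total cellular protein.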

A549 = assay: Tested in vitro for cytotoxicity in A549/ATCC cell lines; conditions: Homo sapiens; outline: as §2
UO-31 = assay: Tested in vitro for cytotoxicity in UO-31 cell line of Renal cancer; conditions: Homo sapiens, read-out: Log TGI (converted); outline: as §1
RXF 631 = assay: Tested in vitro for cytotoxicity in RXF-631 cell line of Renal cancer; conditions: Homo sapiens, read-out: Log TGI (converted); outline: as §2
IGROV-1 = assay: Tested in vitro for cytotoxicity in IGROV1 cell line of Ovarian Cancer; conditions: Homo sapiens, read-out: Log TGI (converted); outline: as §2
SF-268 = assay: Tested in vitro for cytotoxicity in SF-268 cell lines; conditions: Homo sapiens; outline: as §2
K562 = assay: Tested in vitro for cytotoxicity in K-562 cell line of Leukemia; conditions: Homo sapiens, read-out: Log TGI (converted); outline: as §2
CCRF-CEM = assay: Tested in vitro for cytotoxicity in CCRF-CEM cell line of Leukemia; conditions: Homo sapiens, read-out: Log TGI (converted); outline: as §2
HCT-116 = assay: Tested in vitro for cytotoxicity in HCT116 cell line of Colon Cancer; conditions: Homo sapiens, read-out: Log TGI (converted); outline: as §2
HOP-62 = assay: Tested in vitro for cytotoxicity in HOP-62 cell line of Non-Small Cell Lung Cancer; conditions: Homo sapiens, read-out: Log TGI (converted); outline: as §2
SK-MEL-5 = assay: Tested in vitro for cytotoxicity in SK-MEL-5 cell line of Melanoma; conditions: Homo sapiens, read-out: Log TGI (converted); outline: as §1
HOP-92 = assay: Tested in vitro for cytotoxicity in HOP-92 cell line of Non-Small Cell Lung Cancer; conditions: Homo sapiens, read-out: Log TGI (converted); outline: as §2
A498 = assay: Tested in vitro for cytotoxicity in A498 cell line of Renal cancer; conditions: Homo sapiens, read-out: Log TGI (converted); outline: as §2
OVCAR-3 = assay: Tested in vitro for cytotoxicity in OVCAR-3 cell line of Ovarian Cancer; conditions: Homo sapiens, read-out: Log TGI (converted)
Outline: (§3)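 Compound DMSO solutions diluted 500-fold into aqueous medium; the resulting solutions or suspensions were added to cultured human tumor cells for 48 h. Growth was read colorimetrically, either by tetrazolium reduction to formazan by viable cells or by a protein stain for total cellular protein.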

SK-MEL-28 = assay: Tested in vitro for cytotoxicity in SK-MEL-28 cell line of Melanoma; conditions: Homo sapiens, read-out: Log TGI (converted); outline: as §2
SW-620 = assay: Tested in vitro for cytotoxicity in SW-620 cell line of Colon Cancer; conditions: Homo sapiens, read-out: Log TGI (converted); outline: as §1
UACC-257 = assay: Tested in vitro for cytotoxicity in UACC-257 cell line of Melanoma; conditions: Homo sapiens, read-out: Log TGI (converted); outline: as §1
ACHN = assay: Tested in vitro for cytotoxicity in ACHN cell line of Renal cancer; conditions: Homo sapiens, read-out: Log TGI (converted); outline: as §2
SNB-19 = assay: Tested in vitro for cytotoxicity in SNB-19 cell line of CNS Cancer; conditions: Homo sapiens, read-out: Log TGI (converted); outline: as §3
HCT-15 = assay: Tested in vitro for cytotoxicity in HCT-15 cell line of Colon Cancer; conditions: Homo sapiens, read-out: Log TGI (converted); outline: as §2
KM-20L2 = assay: Tested in vitro for cytotoxicity in KM20L2 cell line of Colon Cancer; conditions: Homo sapiens, read-out: Log TGI (converted); outline: as §3
SNB-78 = assay: Tested in vitro for cytotoxicity in SNB-78 cell line of CNS Cancer; conditions: Homo sapiens, read-out: Log TGI (converted); outline: as §1
LXFL 529 = assay: Tested in vitro for cytotoxicity in LXFL-529 cell line of Non-Small Cell Lung Cancer; conditions: Homo sapiens, read-out: Log TGI (converted); outline: as §2
SK-MEL-2 = assay: Tested in vitro for cytotoxicity in SK-MEL-2 cell line of Melanoma; conditions: Homo sapiens, read-out: Log TGI (converted); outline: as §2
DMS-114 = assay: Tested in vitro for cytotoxicity in DMS114 cell line of Small Cell Lung Cancer; conditions: Homo sapiens, read-out: Log TGI (converted); outline: as §2
786-0 = assay: Tested in vitro for cytotoxicity in 786-0 cell line of Renal cancer; conditions: Homo sapiens, read-out: Log TGI (converted); outline: as §2
OVCAR-8 = assay: Tested in vitro for cytotoxicity in OVCAR-8 cell line of Ovarian Cancer; conditions: Homo sapiens, read-out: Log TGI (converted); outline: as §2
SF-539 = assay: Tested in vitro for cytotoxicity in SF-539 cell line of CNS Cancer; conditions: Homo sapiens, read-out: Log TGI (converted); outline: as §2
SF-295 = assay: Tested in vitro for cytotoxicity in SF-295 cell line of CNS Cancer; conditions: Homo sapiens, read-out: Log TGI (converted); outline: as §2
COLO 205 = assay: Tested in vitro for cytotoxicity in COLO 205 cell lines; conditions: Homo sapiens; outline: as §2

Compound: COc1ccc2[nH]c3c(C)c4cc[n+](C)cc4c(C)c3c2c1
- TGI (UACC-62): > 100 µM
- GI50 (Malme-3M): 5.27 µM
- GI50 (A549): 1.52 µM
- TGI (UO-31): > 100 µM
- TGI (RXF 631): > 100 µM
- TGI (IGROV-1): > 100 µM
- GI50 (SF-268): 0.409 µM
- TGI (K562): > 100 µM
- TGI (CCRF-CEM): > 100 µM
- TGI (HCT-116): > 100 µM
- TGI (HOP-62): 6.31 µM
- TGI (SK-MEL-5): 20 µM
- TGI (HOP-92): 79.4 µM
- TGI (A498): > 100 µM
- TGI (OVCAR-3): 100 µM
- TGI (SK-MEL-28): 50.1 µM
- TGI (SW-620): > 100 µM
- TGI (UACC-257): > 100 µM
- TGI (ACHN): > 100 µM
- TGI (SNB-19): 10 µM
- TGI (HCT-15): > 100 µM
- TGI (KM-20L2): > 100 µM
- TGI (SNB-78): 10 µM
- TGI (LXFL 529): 10 µM
- TGI (SK-MEL-2): 63.1 µM
- TGI (DMS-114): 6.31 µM
- TGI (786-0): 5.01 µM
- TGI (OVCAR-8): 31.6 µM
- TGI (SF-539): 6.31 µM
- TGI (SF-295): 6.31 µM
- GI50 (COLO 205): 2.4 µM
